Test results reported in ChEMBL document CHEMBL1148731, “An integrated computational approach to the phenomenon of potent and selective inhibition of aurora kinases B and C by a series of 7-substituted indirubins” (J Med Chem, 2007).

Legend:
Aurora kinase C = target: T1, Aurora kinase C (Homo sapiens, UniProt Q9UQB9); experiment: Inhibition of human recombinant aurora C kinase
T1 sequence (Q9UQB9 whole entry): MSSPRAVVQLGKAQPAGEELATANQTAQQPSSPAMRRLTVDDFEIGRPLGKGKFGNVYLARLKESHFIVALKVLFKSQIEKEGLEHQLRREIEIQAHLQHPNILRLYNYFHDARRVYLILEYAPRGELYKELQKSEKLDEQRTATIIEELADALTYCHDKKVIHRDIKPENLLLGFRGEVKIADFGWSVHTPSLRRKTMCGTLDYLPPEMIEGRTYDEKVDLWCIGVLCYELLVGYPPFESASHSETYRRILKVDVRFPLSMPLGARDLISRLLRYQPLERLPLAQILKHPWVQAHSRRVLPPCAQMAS
In short: (§1)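 Recombinant human Aurora kinase (A, B or C); myelin basic protein substrate (1 mg/mL) with 15 µM [γ-33P]ATP in buffer C (25 mM Mops pH 7.2, 60 mM β-glycerophosphate, 15 mM p-nitrophenylphosphate, 5 mM EGTA, 15 mM MgCl2, 1 mM DTT, 1 mM vanadate, 1 mM phenylphosphate), 30 min at 30 °C. Stopped by spotting on P81 paper, washed in 1% phosphoric acid, scintillation counted. IC50 from dose-response curves over various concentrations.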

Aurora kinase B = Aurora kinase B (Homo sapiens, UniProt Q96GD4); experiment: Inhibition of human recombinant aurora B kinase; in short: as §1
Aurora kinase B, sequence (Q96GD4 whole entry): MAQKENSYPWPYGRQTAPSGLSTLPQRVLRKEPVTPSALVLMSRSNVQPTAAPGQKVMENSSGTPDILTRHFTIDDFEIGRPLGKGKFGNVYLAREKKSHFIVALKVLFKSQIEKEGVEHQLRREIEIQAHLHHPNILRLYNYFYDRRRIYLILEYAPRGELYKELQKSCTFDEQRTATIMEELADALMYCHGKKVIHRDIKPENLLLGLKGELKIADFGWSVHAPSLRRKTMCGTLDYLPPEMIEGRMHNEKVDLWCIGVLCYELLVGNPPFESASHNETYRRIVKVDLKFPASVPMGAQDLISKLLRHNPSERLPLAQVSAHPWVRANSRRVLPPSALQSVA

Aurora kinase A = target: T2, Aurora kinase A (Homo sapiens, UniProt O14965); experiment: Inhibition of human recombinant aurora A kinase
T2 sequence (O14965 whole entry): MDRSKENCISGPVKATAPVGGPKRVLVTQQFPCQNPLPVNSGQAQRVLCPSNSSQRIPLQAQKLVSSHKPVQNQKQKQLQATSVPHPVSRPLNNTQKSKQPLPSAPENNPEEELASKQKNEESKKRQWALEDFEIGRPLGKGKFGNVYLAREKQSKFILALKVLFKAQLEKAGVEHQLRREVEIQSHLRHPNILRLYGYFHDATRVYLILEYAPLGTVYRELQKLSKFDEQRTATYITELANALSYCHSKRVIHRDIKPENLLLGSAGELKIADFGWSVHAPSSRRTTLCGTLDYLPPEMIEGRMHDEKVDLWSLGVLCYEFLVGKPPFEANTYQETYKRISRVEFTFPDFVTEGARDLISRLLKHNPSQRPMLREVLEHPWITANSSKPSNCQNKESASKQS

## O=Nc1c(-c2c(O)[nH]c3c(I)cccc23)[nH]c2ccccc12
Aurora kinase C
  IC50: 0.6 µM
Aurora kinase B
  IC50: 10 µM
Aurora kinase A
  IC50: > 100 µM

## CC(=O)O/N=C1\C(c2c(O)[nH]c3ccccc23)=Nc2ccccc21
Aurora kinase C
  IC50: 0.7 µM
Aurora kinase B
  IC50: 2.1 µM
Aurora kinase A
  IC50: 2.3 µM

## O=C1C(c2c(O)[nH]c3c(F)cccc23)=Nc2ccccc21
Aurora kinase C
  IC50: > 100 µM
Aurora kinase B
  IC50: > 100 µM
Aurora kinase A
  IC50: > 100 µM

## CO/N=C1\C(c2c(O)[nH]c3ccccc23)=Nc2ccccc21
Aurora kinase C
  IC50: 0.4 µM
Aurora kinase B
  IC50: 3 µM
Aurora kinase A
  IC50: 4.3 µM

## O=Nc1c(-c2c(O)[nH]c3c(F)cccc23)[nH]c2ccccc12
Aurora kinase C
  IC50: 1 µM
Aurora kinase B
  IC50: 7 µM
Aurora kinase A
  IC50: 2 µM

## O=Nc1c(-c2c(O)[nH]c3c(Cl)cccc23)[nH]c2ccccc12
Aurora kinase C
  IC50: 0.9 µM
Aurora kinase B
  IC50: 8 µM
Aurora kinase A
  IC50: > 100 µM

## O=C1C(c2c(O)[nH]c3c(Br)cccc23)=Nc2ccccc21
Aurora kinase C
  IC50: > 100 µM
Aurora kinase B
  IC50: > 100 µM
Aurora kinase A
  IC50: > 100 µM

## CO/N=C1\C(=C2\C(=O)Nc3c(Br)cccc32)Nc2ccccc21
Aurora kinase C
  IC50: > 100 µM
Aurora kinase B
  IC50: > 100 µM
Aurora kinase A
  IC50: > 100 µM

## CO/N=C1\C(=C2\C(=O)Nc3c(Cl)cccc32)Nc2ccccc21
Aurora kinase C
  IC50: > 100 µM
Aurora kinase B
  IC50: > 100 µM
Aurora kinase A
  IC50: > 100 µM

## CC(=O)O/N=C1\C(=C2\C(=O)Nc3c(F)cccc32)Nc2ccccc21
Aurora kinase C
  IC50: 1 µM
Aurora kinase B
  IC50: 8 µM
Aurora kinase A
  IC50: 20 µM

## CO/N=C1\C(=C2\C(=O)Nc3c(I)cccc32)Nc2ccccc21
Aurora kinase C
  IC50: > 100 µM
Aurora kinase B
  IC50: > 100 µM
Aurora kinase A
  IC50: > 100 µM

## O=Nc1c(-c2c(O)[nH]c3c(Br)cccc23)[nH]c2ccccc12
Aurora kinase C
  IC50: 0.7 µM
Aurora kinase B
  IC50: 4.6 µM

## O=C1C(c2c(O)[nH]c3c(Cl)cccc23)=Nc2ccccc21
Aurora kinase C
  IC50: > 100 µM
Aurora kinase B
  IC50: > 100 µM
Aurora kinase A
  IC50: > 100 µM

## O=C1C(c2c(O)[nH]c3c(I)cccc23)=Nc2ccccc21
Aurora kinase C
  IC50: > 100 µM
Aurora kinase B
  IC50: > 100 µM
Aurora kinase A
  IC50: > 100 µM

## CC(=O)O/N=C1\C(=C2\C(=O)Nc3c(I)cccc32)Nc2ccccc21
Aurora kinase C
  IC50: 28 µM
Aurora kinase B
  IC50: > 100 µM
Aurora kinase A
  IC50: > 100 µM

## CC(=O)O/N=C1\C(=C2\C(=O)Nc3c(Br)cccc32)Nc2ccccc21
Aurora kinase C
  IC50: 4.5 µM
Aurora kinase B
  IC50: 20 µM
Aurora kinase A
  IC50: > 100 µM

## CC(=O)O/N=C1\C(=C2\C(=O)Nc3c(Cl)cccc32)Nc2ccccc21
Aurora kinase C
  IC50: > 100 µM
Aurora kinase B
  IC50: > 100 µM
Aurora kinase A
  IC50: > 100 µM

## CO/N=C1\C(=C2\C(=O)Nc3c(F)cccc32)Nc2ccccc21
Aurora kinase C
  IC50: > 100 µM
Aurora kinase B
  IC50: > 100 µM
Aurora kinase A
  IC50: > 100 µM

## O=C1Nc2cc(Br)ccc2/C1=C1/Nc2ccccc2/C1=N\O [6BIO]
Aurora kinase C
  IC50: 0.2 µM
Aurora kinase B
  IC50: 0.9 µM

## O=Nc1c(-c2c(O)[nH]c3ccccc23)[nH]c2ccccc12 [INDIRUBIN-3-MONOXIME]
Aurora kinase C
  IC50: 0.3 µM
Aurora kinase B
  IC50: 2.3 µM
Aurora kinase A
  IC50: 4 µM
